The values below come from PMC6982540 (Nature chemical biology, 2019).

Experiment [1] deals with PTP1B–14-3-3ζ association. The experiment is classed as cell-based.
Another experiment concerns reduced PTP1B. Kind of experiment: in vitro pull-down of reduced PTP1B with 14-3-3ζ. The experiment is classed as binding. The conditions noted are these: 50 nM PTP1B-R, 5 μM 14-3-3ζ, pH 7.4, 2 hours at 4°C, immunoblot. The gist of the method:
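Bacterial His-PTP1B (1–321) kept in 1 mM TCEP; GST-14-3-3ζ purified on glutathione agarose. Reduced PTP1B 50 nM with 14-3-3ζ 5 μM in HEPES binding buffer (BSA, Tween, pH 7.4), 2 h at 4°C. Glutathione agarose capture 1 h at 4°C, three washes, SDS-PAGE; immunoblot with anti-PTP1B and anti-GST.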
A general note: Immunoblotting shows a protein as a band on a membrane.

The test system of another experiment is reduced PTP1B (PTP1B-R). The experiment is described as follows: SPR. It counts as binding. The conditions noted are these: 14-3-3ζ 5000 nM (Fig. 2c), HBS-N pH 7.4, 25 °C. The gist of the method: (§1)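 His-PTP1B (1–321) kept in TCEP. For oxidized, phosphorylated form: H2O2 oxidation (250 μM, 10 min, RT), desalting into reductant-free kinase buffer, AKT phosphorylation 16 h at 30°C. Captured on Ni2+-activated NTA chip (2.7 μM injected); reference cell had no NiCl2. 14-3-3ζ in HBS-N pH 7.4 injected at 30 μl/min, 3 min dissociation, 2 M NaCl regeneration, 25 °C.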

Another experiment deals with PTP1B-OX(P). The experiment is described as follows: SPR. The experiment is classed as binding. The conditions noted are these: 14-3-3ζ 5000 nM (Fig. 2c), HBS-N pH 7.4, 25 °C. In outline: as §1
The subject of experiment [2] is PTP1B. Kind of experiment: cysteinyl-labeling assay. The experiment is classed as cell-based. The settings on record: EGF 100 ng/ml, indicated times; three independent experiments.
The test system of experiment [3] is PTP1B. The experiment is described as follows: PTP1B catalytic activity. It counts as cell-based. The conditions noted are these: EGF 100 ng/ml, pNPP, N=3 independent experiments.
A further experiment concerns 14-3-3ζ. Kind of experiment: pTyr loop derived-peptide pulldown from HEK293T lysates, iTRAQ LC-MS/MS. The experiment is classed as binding, human.

Take `CC(=O)N[C@@H](CS)C(=O)O` [NAC, N-acetylcysteine, reference compound]: the “PTP1B–14-3-3ζ association in cells, NAC” value in experiment [1] (NAC 1 mM, 1 h, EGF stimulation, two independent experiments (Fig. 1d)) is “Redox-dependent association between PTP1B and 14-3-3ζ was confirmed”.
Turning to “14-3-3ζ: bacterially expressed, purified GST-14-3-3-ζ protein”, in the experiment with reduced PTP1B, the “interaction of 14-3-3ζ with reduced PTP1B, in vitro pull-down” value is “no interaction occurred with reduced PTP1B”. The “SPR binding of 14-3-3ζ to active reduced PTP1B” value in the experiment on reduced PTP1B (PTP1B-R) is given as “not to the active reduced form of the enzyme”. The “SPR binding of 14-3-3ζ to oxidized, phosphorylated PTP1B” value in the experiment with PTP1B-OX(P) is “specifically binds to PTP1B in its oxidized and phosphorylated inactive state”.
As for “EGF: epidermal growth factor, 100 ng/ml, used to activate EGFR”, the “PTP1B–14-3-3ζ association following EGF” value in experiment [1] (EGF 100 ng/ml, 0-10 min, HEK293T, three independent experiments) is “transient association between PTP1B and 14-3-3ζ between 2 to 5 minutes”. Besides, the “reversible oxidation (biotinylation) of PTP1B, EGF” value with PTP1B [2] was “PTP1B biotinylation was detected in a transient manner at 1 and 2 minutes”. The “PTP1B activity after EGF 10 min” value in the experiment with PTP1B [3] is recorded as “mostly recovered”.
For the compound CKNRNRYRDVS [pTyr loop-derived-peptide], in the experiment with 14-3-3ζ (HEK293T lysate, 90 minutes at 4 °C, vs cysteine control beads), the “enrichment of 14-3-3ζ by peptide bait (iTRAQ)” value was “one of the most abundant proteins, and the most abundant 14-3-3 isoform”. Further, in the experiment on 14-3-3ζ (concluded from SPR compared with MS analysis), the “nature of interaction of unphosphorylated loop peptide with 14-3-3ζ” value was “occurs indirectly via a protein intermediate”.
